Where “and” joins values, the source holds several entries; their conditions need not be identical. Equal entries are not always repeated.
Tests used:
[1] = target: T1, Angiotensin-converting enzyme (Oryctolagus cuniculus, UniProt P12822); assay: Inhibition of Angiotensin I converting enzyme
T1 sequence (P12822 whole entry): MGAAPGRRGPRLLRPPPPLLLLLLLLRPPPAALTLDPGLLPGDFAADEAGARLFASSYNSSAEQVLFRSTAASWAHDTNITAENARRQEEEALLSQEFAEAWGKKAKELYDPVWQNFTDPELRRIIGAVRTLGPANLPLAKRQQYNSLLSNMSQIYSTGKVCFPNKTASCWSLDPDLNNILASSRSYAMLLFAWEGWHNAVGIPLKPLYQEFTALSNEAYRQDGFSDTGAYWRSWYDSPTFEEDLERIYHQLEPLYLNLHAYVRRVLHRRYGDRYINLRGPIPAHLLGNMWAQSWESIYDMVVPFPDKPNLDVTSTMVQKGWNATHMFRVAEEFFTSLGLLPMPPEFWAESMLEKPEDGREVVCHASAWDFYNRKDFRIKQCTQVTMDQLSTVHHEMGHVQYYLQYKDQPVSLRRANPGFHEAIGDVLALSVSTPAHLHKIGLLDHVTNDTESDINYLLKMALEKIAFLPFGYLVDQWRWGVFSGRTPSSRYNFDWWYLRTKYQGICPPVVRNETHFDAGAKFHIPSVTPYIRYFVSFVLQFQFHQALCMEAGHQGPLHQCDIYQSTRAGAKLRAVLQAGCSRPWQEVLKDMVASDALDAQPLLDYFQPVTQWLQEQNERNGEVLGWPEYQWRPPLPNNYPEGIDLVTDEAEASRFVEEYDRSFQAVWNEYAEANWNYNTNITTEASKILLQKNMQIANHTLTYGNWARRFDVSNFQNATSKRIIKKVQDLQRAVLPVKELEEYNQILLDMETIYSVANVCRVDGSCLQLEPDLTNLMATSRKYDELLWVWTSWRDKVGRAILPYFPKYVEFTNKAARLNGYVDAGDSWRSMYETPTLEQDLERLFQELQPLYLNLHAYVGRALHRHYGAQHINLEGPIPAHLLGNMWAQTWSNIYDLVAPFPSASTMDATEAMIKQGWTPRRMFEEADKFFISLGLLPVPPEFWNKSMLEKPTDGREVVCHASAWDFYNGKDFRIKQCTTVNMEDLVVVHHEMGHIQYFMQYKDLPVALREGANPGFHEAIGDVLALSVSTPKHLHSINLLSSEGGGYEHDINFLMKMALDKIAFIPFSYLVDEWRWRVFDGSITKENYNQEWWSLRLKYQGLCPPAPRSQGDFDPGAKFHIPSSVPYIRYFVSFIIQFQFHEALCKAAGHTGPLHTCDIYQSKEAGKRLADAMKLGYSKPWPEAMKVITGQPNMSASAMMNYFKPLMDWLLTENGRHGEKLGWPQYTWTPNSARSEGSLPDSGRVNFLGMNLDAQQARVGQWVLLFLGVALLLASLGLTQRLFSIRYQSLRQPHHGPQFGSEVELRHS

Rattus norvegicus [2] = assay: Effects of oral dosing (10 mg/kg) on systolic blood pressure in spontaneously hypertensive rats, day 4,at 2 hr; assay type: functional, Artery
Outline: (§1)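 Spontaneously hypertensive rats, 6 per group, were dosed orally once daily for 4 days at 0.1, 1.0 or 10 mg/kg. Systolic pressure was recorded before the first dose and at 2 and 24 h after each daily dose. Values are group mean ±SE with change from predose.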

Rattus norvegicus [3] = assay: Effects of oral dosing (1 mg/kg) on systolic blood pressure in spontaneously hypertensive rats, day 1,at 24 hr; assay type: functional, Artery; outline: as §1
Rattus norvegicus [4] = assay: Effects of oral dosing (1 mg/kg) on systolic blood pressure in spontaneously hypertensive rats, day 1,at 2 hr; assay type: functional, Artery; outline: as §1
Rattus norvegicus [5] = assay: Effects of oral dosing (1 mg/kg) on systolic blood pressure in spontaneously hypertensive rats, day 2,at 24 hr; assay type: functional, Artery; outline: as §1
Rattus norvegicus [6] = assay: Effects of oral dosing (1 mg/kg) on systolic blood pressure in spontaneously hypertensive rats, day 2,at 2 hr; assay type: functional, Artery; outline: as §1
Rattus norvegicus [7] = assay: Effects of oral dosing (1 mg/kg) on systolic blood pressure in spontaneously hypertensive rats, day 3,at 24 hr; assay type: functional, Artery; outline: as §1
Rattus norvegicus [8] = assay: Effects of oral dosing (1 mg/kg) on systolic blood pressure in spontaneously hypertensive rats, day 3,at 2 hr; assay type: functional, Artery; outline: as §1
Rattus norvegicus [9] = assay: Effects of oral dosing (1 mg/kg) on systolic blood pressure in spontaneously hypertensive rats, day 4,at 24 hr; assay type: functional, Artery; outline: as §1
Rattus norvegicus [10] = assay: Effects of oral dosing (1 mg/kg) on systolic blood pressure in spontaneously hypertensive rats, day 4,at 2 hr; assay type: functional, Artery; outline: as §1
Rattus norvegicus [11] = species: Rattus norvegicus; assay: Predose systolic blood pressure in spontaneously hypertensive rats; assay type: functional, Artery; outline: as §1
Rattus norvegicus [12] = assay: Effects of oral dosing (10 mg/kg) on systolic blood pressure in spontaneously hypertensive rats, day 1,at 24 hr; assay type: functional, Artery; outline: as §1
Rattus norvegicus [13] = assay: Effects of oral dosing (10 mg/kg) on systolic blood pressure in spontaneously hypertensive rats, day 1,at 2 hr; assay type: functional, Artery; outline: as §1
Rattus norvegicus [14] = assay: Effects of oral dosing (10 mg/kg) on systolic blood pressure in spontaneously hypertensive rats, day 2,at 24 hr; assay type: functional, Artery; outline: as §1
Rattus norvegicus [15] = assay: Effects of oral dosing (10 mg/kg) on systolic blood pressure in spontaneously hypertensive rats, day 2,at 2 hr; assay type: functional, Artery; outline: as §1
Rattus norvegicus [16] = assay: Effects of oral dosing (10 mg/kg) on systolic blood pressure in spontaneously hypertensive rats, day 3,at 24 hr; assay type: functional, Artery; outline: as §1
Rattus norvegicus [17] = assay: Effects of oral dosing (10 mg/kg) on systolic blood pressure in spontaneously hypertensive rats, day 3,at 2 hr; assay type: functional, Artery; outline: as §1
Rattus norvegicus [18] = assay: Effects of oral dosing (10 mg/kg) on systolic blood pressure in spontaneously hypertensive rats, day 4,at 24 hr; assay type: functional, Artery; outline: as §1
Rattus norvegicus [19] = assay: Effects of oral dosing (0.1 mg/kg) on systolic blood pressure in spontaneously hypertensive rats, day 1,at 24 hr; assay type: functional, Artery; outline: as §1
Rattus norvegicus [20] = assay: Effects of oral dosing (0.1 mg/kg) on systolic blood pressure in spontaneously hypertensive rats, day 1,at 2 hr; assay type: functional, Artery; outline: as §1
Rattus norvegicus [21] = assay: Effects of oral dosing (0.1 mg/kg) on systolic blood pressure in spontaneously hypertensive rats, day 2,at 24 hr; assay type: functional, Artery; outline: as §1
Rattus norvegicus [22] = assay: Effects of oral dosing (0.1 mg/kg) on systolic blood pressure in spontaneously hypertensive rats, day 2,at 2 hr; assay type: functional, Artery; outline: as §1
Rattus norvegicus [23] = assay: Effects of oral dosing (0.1 mg/kg) on systolic blood pressure in spontaneously hypertensive rats, day 3,at 24 hr; assay type: functional, Artery; outline: as §1
Rattus norvegicus [24] = assay: Effects of oral dosing (0.1 mg/kg) on systolic blood pressure in spontaneously hypertensive rats, day 3,at 2 hr; assay type: functional, Artery; outline: as §1
Rattus norvegicus [25] = assay: Effects of oral dosing (0.1 mg/kg) on systolic blood pressure in spontaneously hypertensive rats, day 4,at 2 hr; assay type: functional, Artery; outline: as §1
Rattus norvegicus [26] = assay: Effects of oral dosing (0.1 mg/kg) on systolic blood pressure in spontaneously hypertensive rats, day 4,at 24 hr; assay type: functional, Artery; outline: as §1

Q: How did the IC50 [1] turn out when `O=C(O)CN1C(=O)[C@@H](N[C@@H](CCc2ccccc2)C(=O)O)CCCc2ccccc21` was run?
A: 4 nM

Q: For `O=C(O)CN1C(=O)[C@H](N[C@@H](CCc2ccccc2)C(=O)O)CCCc2ccccc21`, which IC50 [1] is on record?
A: 62 nM

Q: For `O=C(O)CN1C(=O)[C@H](N[C@@H](CCc2ccccc2)C(=O)O)Cc2ccccc21`, which IC50 [1] is on record?
A: 5100 nM

Q: Which IC50 [1] does the source give for `O=C(O)CN1C(=O)[C@@H](N[C@@H](CCc2ccccc2)C(=O)O)Cc2ccccc21` here?
A: 610 nM and 1200 nM

Q: How did the Systolic blood pressure (Rattus norvegicus [2]) turn out when `CCOC(=O)[C@H](CCc1ccccc1)N[C@@H](C)C(=O)N1CCC[C@H]1C(=O)O` was run?
A: 135.5 mmHg

Q: And the Systolic blood pressure (Rattus norvegicus [3])?
A: 169.5 mmHg

Q: And the Systolic blood pressure (Rattus norvegicus [4])?
A: 160 mmHg

Q: What about the Systolic blood pressure (Rattus norvegicus [5]) of the same molecule?
A: 168.7 mmHg

Q: And the Systolic blood pressure (Rattus norvegicus [6])?
A: 158.7 mmHg

Q: What about the Systolic blood pressure (Rattus norvegicus [7]) of the same molecule?
A: 160 mmHg

Q: What about the Systolic blood pressure (Rattus norvegicus [8]) of the same molecule?
A: 146.7 mmHg

Q: What about the Systolic blood pressure (Rattus norvegicus [9]) of the same molecule?
A: 160.8 mmHg

Q: And the Systolic blood pressure (Rattus norvegicus [10])?
A: 145 mmHg

Q: And the Systolic blood pressure (Rattus norvegicus [11])?
A: 197.7 mmHg and 186.8 mmHg and 199 mmHg

Q: What about the Systolic blood pressure (Rattus norvegicus [12]) of the same molecule?
A: 168.3 mmHg

Q: And the Systolic blood pressure (Rattus norvegicus [13])?
A: 152.5 mmHg

Q: And the Systolic blood pressure (Rattus norvegicus [14])?
A: 163 mmHg

Q: And the Systolic blood pressure (Rattus norvegicus [15])?
A: 138.5 mmHg

Q: What about the Systolic blood pressure (Rattus norvegicus [16]) of the same molecule?
A: 174 mmHg

Q: What about the Systolic blood pressure (Rattus norvegicus [17]) of the same molecule?
A: 124.5 mmHg

Q: What about the Systolic blood pressure (Rattus norvegicus [18]) of the same molecule?
A: 159.8 mmHg

Q: What about the Systolic blood pressure (Rattus norvegicus [19]) of the same molecule?
A: 175.8 mmHg

Q: What about the Systolic blood pressure (Rattus norvegicus [20]) of the same molecule?
A: 197.5 mmHg

Q: And the Systolic blood pressure (Rattus norvegicus [21])?
A: 173.7 mmHg

Q: What about the Systolic blood pressure (Rattus norvegicus [22]) of the same molecule?
A: 172 mmHg

Q: What about the Systolic blood pressure (Rattus norvegicus [23]) of the same molecule?
A: 173.5 mmHg

Q: What about the Systolic blood pressure (Rattus norvegicus [24]) of the same molecule?
A: 175.7 mmHg

Q: And the Systolic blood pressure (Rattus norvegicus [25])?
A: 168 mmHg

Q: And the Systolic blood pressure (Rattus norvegicus [26])?
A: 204 mmHg

Q: `O=C(O)CN1C(=O)[C@@H](N[C@@H](CCc2ccccc2)C(=O)O)CCc2ccccc21` (stereo in doubt; 4b) was tested. Which IC50 [1] did it give?
A: 2.8 nM

Q: `O=C(O)CN1C(=O)[C@@H](N[C@@H](CCc2ccccc2)C(=O)O)CCc2ccccc21` (stereo in doubt; 4e) was tested. Which IC50 [1] did it give?
A: 5.2 nM

Q: For `O=C(O)CN1C(=O)[C@@H](N[C@@H](CCc2ccccc2)C(=O)O)CCc2ccccc21` (stereo in doubt; 4f), which IC50 [1] is on record?
A: 58 nM

Q: What does the source list for `CCOC(=O)[C@H](CCc1ccccc1)N[C@H]1CCc2ccccc2N(CC(=O)O)C1=O.Cl` [BENAZEPRIL HYDROCHLORIDE]?
A: Systolic blood pressure (Rattus norvegicus [2]): 130.8 mmHg; Systolic blood pressure (Rattus norvegicus [3]): 185.8 mmHg; Systolic blood pressure (Rattus norvegicus [4]): 185.7 mmHg; Systolic blood pressure (Rattus norvegicus [5]): 168.7 mmHg; Systolic blood pressure (Rattus norvegicus [6]): 182.8 mmHg; Systolic blood pressure (Rattus norvegicus [7]): 177.3 mmHg; Systolic blood pressure (Rattus norvegicus [8]): 166.5 mmHg; Systolic blood pressure (Rattus norvegicus [9]): 180.2 mmHg; Systolic blood pressure (Rattus norvegicus [10]): 171.3 mmHg; Systolic blood pressure (Rattus norvegicus [11]): 193.6 mmHg and 200 mmHg and 198 mmHg; Systolic blood pressure (Rattus norvegicus [12]): 167.5 mmHg; Systolic blood pressure (Rattus norvegicus [13]): 162.2 mmHg; Systolic blood pressure (Rattus norvegicus [14]): 147.3 mmHg; Systolic blood pressure (Rattus norvegicus [15]): 146 mmHg; Systolic blood pressure (Rattus norvegicus [16]): 150.2 mmHg; Systolic blood pressure (Rattus norvegicus [17]): 131 mmHg; Systolic blood pressure (Rattus norvegicus [18]): 150 mmHg; Systolic blood pressure (Rattus norvegicus [19]): 186 mmHg; Systolic blood pressure (Rattus norvegicus [20]): 193.8 mmHg; Systolic blood pressure (Rattus norvegicus [21]): 169.8 mmHg; Systolic blood pressure (Rattus norvegicus [22]): 195.8 mmHg; Systolic blood pressure (Rattus norvegicus [23]): 172.4 mmHg; Systolic blood pressure (Rattus norvegicus [24]): 176.2 mmHg; Systolic blood pressure (Rattus norvegicus [25]): 182.8 mmHg; Systolic blood pressure (Rattus norvegicus [26]): 176 mmHg

Reference: ChEMBL document CHEMBL1122824, “Synthesis and biological properties of (carboxyalkyl)amino-substituted bicyclic lactam inhibitors of angiotensin converting enzyme” (J Med Chem, 1985)
